# Active and inactive are the calls of the source. The rule behind the calls is not given here.
# What was measured:
# [1] = target: T1, Receptor-interacting serine/threonine-protein kinase 1 (Homo sapiens) (UniProt Q13546); test: Inhibition of RIPK1 in human FADD-deficient Jurkat I 2.1 cells assessed as protection against TNFalpha-induced necroptosis by measuring remaining viable cells at 10 uM measured after 24 hrs by MTS assay relative to TNFalpha; type: cell-based
# T1 sequence (whole entry): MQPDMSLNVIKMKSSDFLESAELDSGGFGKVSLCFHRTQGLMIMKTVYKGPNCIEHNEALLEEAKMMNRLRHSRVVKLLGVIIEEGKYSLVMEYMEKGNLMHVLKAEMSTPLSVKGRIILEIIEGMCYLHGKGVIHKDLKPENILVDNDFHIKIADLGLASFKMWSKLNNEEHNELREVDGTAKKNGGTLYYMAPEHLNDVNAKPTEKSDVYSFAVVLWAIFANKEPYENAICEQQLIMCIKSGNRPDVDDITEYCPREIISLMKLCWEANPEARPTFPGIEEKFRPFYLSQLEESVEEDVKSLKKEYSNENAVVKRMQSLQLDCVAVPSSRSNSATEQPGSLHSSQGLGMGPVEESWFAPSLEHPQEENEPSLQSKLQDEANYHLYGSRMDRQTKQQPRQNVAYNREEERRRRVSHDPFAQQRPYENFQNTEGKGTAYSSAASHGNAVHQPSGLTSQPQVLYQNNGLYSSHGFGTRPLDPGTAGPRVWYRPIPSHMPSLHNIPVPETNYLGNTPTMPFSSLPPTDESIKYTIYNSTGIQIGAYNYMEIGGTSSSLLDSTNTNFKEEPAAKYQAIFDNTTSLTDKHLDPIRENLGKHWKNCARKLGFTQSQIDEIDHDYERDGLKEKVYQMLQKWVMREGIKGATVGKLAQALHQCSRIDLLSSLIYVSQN
# How it was run: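 FADD-deficient Jurkat cells co-treated 24 h with 10 ng/ml human recombinant TNF-α and 10 μM compound; MTS viability normalized to DMSO control (100%); protection delta = viability with TNF-α plus compound minus viability with TNF-α alone (negative if toxic); n = 3.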
# [2] = target: T2, Serine/threonine-protein kinase haspin (Homo sapiens, UniProt Q8TF76); test: Inhibition of recombinant human HASPIN kinase domain (470 to 798 residues) expressed in bacterial expression system using histone H3(1-21) peptide as substrate by ADP-glo assay
# T2 sequence (Q8TF76 whole entry): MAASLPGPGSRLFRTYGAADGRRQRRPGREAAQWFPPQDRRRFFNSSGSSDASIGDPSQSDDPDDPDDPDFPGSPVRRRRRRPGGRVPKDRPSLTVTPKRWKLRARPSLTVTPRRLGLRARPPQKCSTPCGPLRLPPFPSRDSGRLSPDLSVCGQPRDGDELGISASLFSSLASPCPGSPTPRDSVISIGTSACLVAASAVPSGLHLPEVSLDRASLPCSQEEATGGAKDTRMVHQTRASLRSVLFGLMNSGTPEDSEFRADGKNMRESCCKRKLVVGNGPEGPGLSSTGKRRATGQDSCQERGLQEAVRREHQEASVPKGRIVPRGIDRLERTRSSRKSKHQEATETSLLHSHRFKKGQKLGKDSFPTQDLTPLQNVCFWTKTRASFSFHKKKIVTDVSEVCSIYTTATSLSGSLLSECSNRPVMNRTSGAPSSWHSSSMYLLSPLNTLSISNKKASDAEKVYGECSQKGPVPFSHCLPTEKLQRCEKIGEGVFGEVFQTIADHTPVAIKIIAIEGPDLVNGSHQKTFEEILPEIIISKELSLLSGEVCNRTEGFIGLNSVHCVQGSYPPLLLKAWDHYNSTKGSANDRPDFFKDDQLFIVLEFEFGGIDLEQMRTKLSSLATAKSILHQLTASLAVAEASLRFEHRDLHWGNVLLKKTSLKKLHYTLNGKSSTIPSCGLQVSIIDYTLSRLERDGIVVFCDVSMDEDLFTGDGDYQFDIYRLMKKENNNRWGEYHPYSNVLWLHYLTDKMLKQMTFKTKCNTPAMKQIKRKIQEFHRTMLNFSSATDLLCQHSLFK
# [3] = tested on: Jurkat; test: Protection against TRAIL-induced apoptosis in human Jurkat assessed as increase in cell viability at 0.1 to 50 uM measured after 24 hrs by MTS assay; type: functional, cell-based; details: dose 0.1-50 µM
# How it was run: (§1)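 Jurkat wild-type cells treated with TRAIL-Flag (20 ng/mL) or staurosporine (100 nM) together with increasing compound doses for 24 h; viability by MTS reduction as % of DMSO-treated cells; mean ± SD, n = 3.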
# [4] = target: Cyclin-dependent kinase 5/CDK5 activator 1 (Homo sapiens, UniProt Q00535); test: Inhibition of human recombinant CDK5/p25 expressed in bacterial expression using histone H1 as substrate by ADP-glo assay
# Sequence of Cyclin-dependent kinase 5/CDK5 activator 1 (Q00535 whole entry, canonical isoform): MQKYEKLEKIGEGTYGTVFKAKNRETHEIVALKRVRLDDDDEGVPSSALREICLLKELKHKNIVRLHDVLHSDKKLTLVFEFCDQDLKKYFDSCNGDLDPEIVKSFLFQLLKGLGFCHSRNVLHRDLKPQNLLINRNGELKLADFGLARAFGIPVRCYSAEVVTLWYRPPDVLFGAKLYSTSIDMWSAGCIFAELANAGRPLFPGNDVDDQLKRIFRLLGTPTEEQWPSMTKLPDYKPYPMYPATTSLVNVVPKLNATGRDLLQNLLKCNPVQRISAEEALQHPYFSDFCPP
# Sequence of Cyclin-dependent kinase 5/CDK5 activator 1 (Q15078 whole entry, further chain, canonical isoform): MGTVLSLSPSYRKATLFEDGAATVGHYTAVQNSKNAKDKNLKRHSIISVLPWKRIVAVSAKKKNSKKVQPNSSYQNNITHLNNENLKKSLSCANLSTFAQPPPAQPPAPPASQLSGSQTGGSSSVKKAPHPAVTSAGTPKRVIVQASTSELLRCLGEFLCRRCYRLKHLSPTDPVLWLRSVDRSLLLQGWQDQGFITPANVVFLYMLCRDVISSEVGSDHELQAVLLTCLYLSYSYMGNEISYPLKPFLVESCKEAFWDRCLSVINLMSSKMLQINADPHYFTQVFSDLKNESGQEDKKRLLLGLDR
# [5] = target: Casein kinase I isoform epsilon (Homo sapiens, UniProt P49674); test: Inhibition of recombinant human CK1epsilon expressed in baculovirus infected Sf9 insect cells using RRKHAAIGSpAYSITA as substrate by ADP-glo assay
# Sequence of Casein kinase I isoform epsilon (P49674 whole entry, canonical isoform): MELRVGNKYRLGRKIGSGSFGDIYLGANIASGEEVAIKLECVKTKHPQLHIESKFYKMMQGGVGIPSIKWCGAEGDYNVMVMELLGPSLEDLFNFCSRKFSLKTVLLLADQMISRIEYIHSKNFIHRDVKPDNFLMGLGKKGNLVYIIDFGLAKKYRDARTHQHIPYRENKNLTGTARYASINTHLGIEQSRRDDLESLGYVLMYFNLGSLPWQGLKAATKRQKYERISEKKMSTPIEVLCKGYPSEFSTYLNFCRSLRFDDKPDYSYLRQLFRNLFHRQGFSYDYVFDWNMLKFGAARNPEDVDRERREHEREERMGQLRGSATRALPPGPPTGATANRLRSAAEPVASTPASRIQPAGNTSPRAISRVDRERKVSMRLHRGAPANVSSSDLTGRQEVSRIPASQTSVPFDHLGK
# [6] = tested on: Jurkat; test: Protection against staurosporine-induced apoptosis in human Jurkat assessed as increase in cell viability at 0.1 to 50 uM measured after 24 hrs by MTS assay; type: functional, cell-based; details: dose 0.1-50 µM; how it was run: as §1
# [7] = target: Serine/threonine-protein kinase pim-1 (Homo sapiens, UniProt P11309); test: Inhibition of recombinant human PIM1 expressed in bacterial expression system using histone H1 as substrate by ADP-glo assay
# Sequence of Serine/threonine-protein kinase pim-1 (P11309 whole entry): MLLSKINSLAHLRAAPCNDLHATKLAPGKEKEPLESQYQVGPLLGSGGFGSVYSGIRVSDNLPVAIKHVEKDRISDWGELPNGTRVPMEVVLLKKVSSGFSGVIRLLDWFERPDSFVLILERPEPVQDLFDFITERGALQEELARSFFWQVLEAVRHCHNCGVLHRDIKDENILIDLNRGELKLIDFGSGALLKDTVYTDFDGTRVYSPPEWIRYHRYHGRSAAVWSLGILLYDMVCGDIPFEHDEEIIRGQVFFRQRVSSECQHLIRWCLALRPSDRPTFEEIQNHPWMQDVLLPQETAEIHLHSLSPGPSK
# [8] = Cytotoxicity against human FADD-deficient Jurkat I 2.1 cells assessed as reduction in cell viability at >25 uM measured after 24 hrs by MTS assay; type: cell-based; details: jurkat i 2.1, 24 h
IC50 [2] [µM],IC50 [4] [µM],IC50 [5] [µM],IC50 [7] [µM],Compound,Activity [1] [%],Activity [3],Activity [6],Activity [8]
> 10,> 10,> 10,> 10,CCCCNc1nc2cc([N+](=O)[O-])ccc2s1,56.1,inactive,inactive,
> 10,> 10,> 10,> 10,CCCCNc1nc2ccc([N+](=O)[O-])cc2[nH]1,56.9,,,Toxic

# Reference: ChEMBL document CHEMBL4765378, “Discovery of simplified benzazole fragments derived from the marine benzosceptrin B as necroptosis inhibitors involving the receptor interacting protein Kinase-1” (Eur J Med Chem, 2020)
